According to ChEMBL document CHEMBL1145072, “Synthesis and biological evaluation of novel flavone-8-acetic acid derivatives as reversible inhibitors of aminopeptidase N/CD13” (J Med Chem, 2003):

Columns and labels:
[1] = molecular target: Aminopeptidase N (Homo sapiens) (UniProt P15144); test: In vitro inhibition of aminopeptidase N (APN) activity in intact U937 cells in presence of Ala-pNA and 10e-3 M concentration of compound; format: cell-based; conditions: U-937
Procedure, shortened: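 Intact U937 cells (5 × 10⁵) incubated 15 min at 37 °C in 0.1 mL peptidase buffer with Ala-pNA (0.5 mg/mL) and compound at 10^-3 M. pNA release read at 405 nm. Remaining activity expressed as percent of uninhibited control; mean of three to ten experiments ± SD.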
Target sequence in this assay (P15144 whole entry): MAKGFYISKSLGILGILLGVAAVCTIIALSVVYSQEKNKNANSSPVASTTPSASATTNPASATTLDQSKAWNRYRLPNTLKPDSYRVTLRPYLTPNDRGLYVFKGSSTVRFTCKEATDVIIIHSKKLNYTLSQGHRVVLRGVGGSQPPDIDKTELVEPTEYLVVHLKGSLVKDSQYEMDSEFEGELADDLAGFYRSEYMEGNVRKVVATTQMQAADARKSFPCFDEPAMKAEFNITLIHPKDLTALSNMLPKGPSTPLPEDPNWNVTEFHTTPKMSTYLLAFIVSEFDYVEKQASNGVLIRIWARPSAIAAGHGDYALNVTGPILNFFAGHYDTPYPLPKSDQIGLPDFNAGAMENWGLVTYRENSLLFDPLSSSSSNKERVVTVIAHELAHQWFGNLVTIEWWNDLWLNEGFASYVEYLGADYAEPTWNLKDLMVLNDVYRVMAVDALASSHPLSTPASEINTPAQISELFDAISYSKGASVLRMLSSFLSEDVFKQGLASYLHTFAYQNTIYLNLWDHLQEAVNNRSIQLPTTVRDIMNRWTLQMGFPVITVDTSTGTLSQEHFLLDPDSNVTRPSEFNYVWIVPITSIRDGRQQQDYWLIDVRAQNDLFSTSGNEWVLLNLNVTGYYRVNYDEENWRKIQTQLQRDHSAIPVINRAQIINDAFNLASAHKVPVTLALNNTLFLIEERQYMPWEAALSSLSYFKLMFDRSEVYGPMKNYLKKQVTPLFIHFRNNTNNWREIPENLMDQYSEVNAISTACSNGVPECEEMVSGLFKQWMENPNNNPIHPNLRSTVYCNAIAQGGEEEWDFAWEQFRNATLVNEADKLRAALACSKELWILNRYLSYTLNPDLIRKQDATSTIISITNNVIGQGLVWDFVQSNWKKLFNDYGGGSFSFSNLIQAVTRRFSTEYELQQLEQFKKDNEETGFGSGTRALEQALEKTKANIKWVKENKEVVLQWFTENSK

U-937 = test: In vitro cytotoxicity towards U937 cell growth was evaluated after 3 days of incubation (10e-4 M); format: functional, Homo sapiens
Procedure, shortened: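 Human monoblastic U937 cells in RPMI 1640 with 10% heat-inactivated FCS, 5% CO2, 37 °C; seeded at 0.5 × 10⁵ cells/mL in fresh medium and exposed continuously to 10^-4 M compound for 3 days. Cells then washed twice and counted, and viability determined by trypan blue exclusion.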

[2] = molecular target: Aminopeptidase N (Homo sapiens) (UniProt P15144); test: Inhibitory concentration of compound towards cell surface aminopeptidase N (APN/CD13) on human U937 cells
Target sequence in this assay (P15144 whole entry, looked up): as the sequence (P15144 whole entry) above

[3] = molecular target: T1, Aminopeptidase N (Sus scrofa) (UniProt P15145); test: Inhibition of cell surface aminopeptidase N (APN/CD13) at 0.3*10e-3 M compound concentration
T1 sequence (whole entry): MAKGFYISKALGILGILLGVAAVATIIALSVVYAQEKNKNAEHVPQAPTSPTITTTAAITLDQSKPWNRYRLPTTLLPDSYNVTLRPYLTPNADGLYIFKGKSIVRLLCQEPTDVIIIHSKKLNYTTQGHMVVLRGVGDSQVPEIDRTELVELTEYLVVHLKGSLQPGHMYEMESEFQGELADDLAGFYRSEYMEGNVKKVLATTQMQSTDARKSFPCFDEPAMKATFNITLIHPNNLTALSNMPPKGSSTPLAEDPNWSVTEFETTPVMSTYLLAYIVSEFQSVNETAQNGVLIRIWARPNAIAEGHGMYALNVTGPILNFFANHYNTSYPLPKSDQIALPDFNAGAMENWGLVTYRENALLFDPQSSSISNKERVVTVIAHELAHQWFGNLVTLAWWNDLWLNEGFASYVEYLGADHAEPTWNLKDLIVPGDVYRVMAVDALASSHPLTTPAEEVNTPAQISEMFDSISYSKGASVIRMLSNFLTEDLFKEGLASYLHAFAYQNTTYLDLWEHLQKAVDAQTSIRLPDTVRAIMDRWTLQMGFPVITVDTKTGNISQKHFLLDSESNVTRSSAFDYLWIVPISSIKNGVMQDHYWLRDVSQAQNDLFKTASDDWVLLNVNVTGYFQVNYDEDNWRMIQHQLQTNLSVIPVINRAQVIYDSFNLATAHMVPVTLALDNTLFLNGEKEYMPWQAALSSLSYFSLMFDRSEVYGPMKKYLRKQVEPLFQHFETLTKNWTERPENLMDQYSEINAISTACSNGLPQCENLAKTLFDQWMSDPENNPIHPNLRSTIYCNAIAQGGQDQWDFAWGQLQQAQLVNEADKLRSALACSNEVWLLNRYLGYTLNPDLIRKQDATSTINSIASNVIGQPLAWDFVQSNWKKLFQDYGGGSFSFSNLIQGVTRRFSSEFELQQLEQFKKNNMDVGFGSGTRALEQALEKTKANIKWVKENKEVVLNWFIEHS

[4] = molecular target: T2, Neprilysin (Rattus norvegicus) (UniProt P07861); test: Inhibition of neutral endopeptidase (NEP[…]) at 0.3*10e-3 M compound concentration
T2 sequence (whole entry): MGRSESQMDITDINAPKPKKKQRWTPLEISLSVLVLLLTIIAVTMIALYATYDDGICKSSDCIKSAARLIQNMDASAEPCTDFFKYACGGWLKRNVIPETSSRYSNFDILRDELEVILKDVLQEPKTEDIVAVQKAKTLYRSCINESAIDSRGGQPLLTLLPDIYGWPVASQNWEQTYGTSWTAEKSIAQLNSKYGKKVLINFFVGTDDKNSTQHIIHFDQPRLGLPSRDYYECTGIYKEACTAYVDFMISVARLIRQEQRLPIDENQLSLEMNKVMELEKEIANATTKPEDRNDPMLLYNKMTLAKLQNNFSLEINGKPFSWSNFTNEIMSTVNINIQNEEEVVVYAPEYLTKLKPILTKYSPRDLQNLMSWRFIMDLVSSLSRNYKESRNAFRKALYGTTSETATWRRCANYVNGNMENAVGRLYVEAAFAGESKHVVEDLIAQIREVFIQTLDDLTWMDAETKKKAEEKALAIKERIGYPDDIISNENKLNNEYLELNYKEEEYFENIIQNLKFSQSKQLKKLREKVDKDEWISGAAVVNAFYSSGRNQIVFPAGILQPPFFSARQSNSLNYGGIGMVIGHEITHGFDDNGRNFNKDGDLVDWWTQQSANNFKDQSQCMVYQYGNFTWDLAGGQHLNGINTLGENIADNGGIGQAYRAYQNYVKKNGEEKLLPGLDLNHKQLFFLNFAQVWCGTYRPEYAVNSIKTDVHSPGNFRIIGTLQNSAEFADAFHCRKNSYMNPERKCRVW

| Structure (SMILES) | inhibition [1] | Cytotoxicity (U-937) | IC50 [2] | inhibition [3] | inhibition [4] |
| --- | --- | --- | --- | --- | --- |
| O=c1cc(-c2ccccc2)oc2ccccc12 [FLAVONE] | 5% | <10% |  |  |  |
| O=C(O)Cc1cccc2c(=O)c([N+](=O)[O-])c(-c3ccccc3)oc12 | 68% | <10% |  |  |  |
| O=C(O)Cc1cccc2c(=O)c([N+](=O)[O-])c(-c3ccccc3[N+](=O)[O-])oc12 | 88% | <10% | 25 µM |  |  |
| COC(=O)Cc1cccc2c(=O)c([N+](=O)[O-])c(-c3ccccc3)oc12 | < 5% | <10% |  |  |  |
| O=c1c([N+](=O)[O-])c(-c2ccccc2)oc2ccccc12 | 30% | <10% |  |  |  |
| O=CCc1cccc2c(=O)c([N+](=O)[O-])c(-c3ccccc3)oc12 | 51% | >40% |  |  |  |
| Cl.Nc1c(-c2ccccc2)oc2c(CC(=O)O)cccc2c1=O | 33% | <10% |  |  |  |
| O=C(O)Cc1cccc2c(=O)c([N+](=O)[O-])c(-c3ccc([N+](=O)[O-])cc3)oc12 | 63% | <10% |  |  |  |
| COc1cccc(-c2oc3c(CC(=O)O)cccc3c(=O)c2[N+](=O)[O-])c1[N+](=O)[O-] | 75% | <10% |  |  |  |
| COc1ccc([N+](=O)[O-])c(-c2oc3c(CC(=O)O)cccc3c(=O)c2[N+](=O)[O-])c1 | 80% | <10% |  |  |  |
| O=C(O)Cc1cccc2c(O)c3nc4ccccc4c-3oc12 | 10% | 30% |  |  |  |
| O=C(O)Cc1cccc2c(=O)c([N+](=O)[O-])c(-c3cccc([N+](=O)[O-])c3)oc12 | 44% | <10% |  |  |  |
| COCOC(=O)Cc1cccc2c(=O)c([N+](=O)[O-])c(-c3ccccc3OCc3ccccc3)oc12 | 32% | >95% |  |  |  |
| COC(=O)c1ccccc1-c1oc2c(CC(=O)O)cccc2c(=O)c1[N+](=O)[O-] | 66% | <10% |  |  |  |
| O=c1c([N+](=O)[O-])c(-c2ccccc2[N+](=O)[O-])oc2ccccc12 | < 5% | >40% |  |  |  |
| O=C(O)Cc1cccc2c(=O)c3c(oc12)-c1ccccc1NC(=O)N3 | 8% | <10% |  |  |  |
| O=C(O)Cc1cccc2c(=O)c3c(oc12)-c1ccccc1OC(=O)N3 | 19% | 30% |  |  |  |

| Structure (SMILES) | inhibition [1] | Cytotoxicity (U-937) | IC50 [2] | inhibition [3] | inhibition [4] |
| --- | --- | --- | --- | --- | --- |
| COCOC(=O)Cc1cccc2c(=O)c3c(oc12)-c1ccccc1OC(=O)N3 | 25% | >95% |  |  |  |
| O=C(O)Cc1cccc2c(=O)c([N+](=O)[O-])c(-c3ccccc3Cl)oc12 | 76% | 30% |  |  |  |
| COc1ccc(-c2oc3c(CC(=O)O)cccc3c(=O)c2[N+](=O)[O-])cc1 | 64% | >40% |  |  |  |
| O=c1cc(-c2ccccc2)oc2cc(O)c(O)c(O)c12 |  |  |  | 57% | 36% |
| O=C(O)Cc1cccc2c(=O)c([N+](=O)[O-])c(-c3ccccc3C(=O)OCc3ccccc3)oc12 | 77% | >40% |  |  |  |
| O=C(O)Cc1cccc2c(=O)c([N+](=O)[O-])c(-c3ccccc3OCc3ccccc3)oc12 | 76% | >55% |  |  |  |
| CC(C)C[C@H](NC(=O)[C@@H](O)[C@H](N)Cc1ccccc1)C(=O)O [UBENIMEX] | 85% | >40% |  |  |  |
| O=c1c(O)c(-c2ccc(O)c(O)c2)oc2cc(O)cc(O)c12 |  |  |  | 73% | 49% |
| COCOC(=O)Cc1cccc2c(=O)c(N)c(-c3ccccc3O)oc12 | 19% | >65% |  |  |  |
| COc1ccccc1-c1oc2c(CC(=O)O)cccc2c(=O)c1[N+](=O)[O-] | 69% | >20% |  |  |  |
| COCOC(=O)Cc1cccc2c(=O)c([N+](=O)[O-])c(-c3ccccc3[N+](=O)[O-])oc12 | 48% | >85% |  |  |  |
| COc1cc(-c2oc3cc(O)cc(O)c3c(=O)c2O)ccc1O |  |  |  | 73% | 49% |
| COc1ccc(-c2oc3c(CC(=O)O)cccc3c(=O)c2[N+](=O)[O-])cc1[N+](=O)[O-] | 61% | <10% |  |  |  |
| C=CCc1cccc2c(=O)c([N+](=O)[O-])c(-c3ccccc3[N+](=O)[O-])oc12 | 16% | <10% |  |  |  |
| O=C(O)Cc1cccc2c(=O)cc(-c3ccccc3[N+](=O)[O-])oc12 | 83% | >80% |  |  |  |
| O=C(O)Cc1cccc2c(=O)cc(-c3ccccc3)oc12 [MITOFLAXONE] | 30% | <10% |  |  |  |
